Results from ChEMBL document CHEMBL1157468, “Design, synthesis, and testing of non-nephrotoxic desazadesferrithiocin polyether analogues” (J Med Chem, 2008).

Key:
[1] = tested on: Rattus norvegicus; assay: Iron-clearing efficiency in non-iron-overloaded Sprague-Dawley rat at 300 umol/kg, po after 24 hrs relative to control; format: functional
Outline: (§1)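 Male Sprague–Dawley rats (400–450 g), not iron-loaded and bile duct-cannulated, got one dose of 50, 150 or 300 µmol/kg po, or 300 µmol/kg sc. Vehicle was water or the monosodium salt. Bile was collected every 3 h for 24 h and urine at 24 h. Iron was measured by atomic absorption. Efficiency was treated minus control iron excretion, divided by theoretical output (2:1 ligand:iron), as a percent; mean ± SEM.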

[2] = tested on: Rattus norvegicus; assay: Iron-clearing efficiency in non-iron-overloaded Sprague-Dawley rat at 150 umol/kg, po after 24 hrs relative to control; format: functional; outline: as §1
[3] = tested on: Rattus norvegicus; assay: Iron-clearing efficiency in non-iron-overloaded Sprague-Dawley rat at 50 umol/kg, po after 24 hrs relative to control; format: functional; outline: as §1
[4] = tested on: Rattus norvegicus; assay: Iron-clearing efficiency in non-iron-overloaded Sprague-Dawley rat bile assessed as iron excretion at 300 umol/kg, po; format: functional; outline: as §1
[5] = tested on: Rattus norvegicus; assay: Iron-clearing efficiency in non-iron-overloaded Sprague-Dawley rat bile assessed as iron excretion at 150 umol/kg, po; format: functional; outline: as §1
[6] = tested on: Rattus norvegicus; assay: Iron-clearing efficiency in non-iron-overloaded Sprague-Dawley rat bile assessed as iron excretion at 50 umol/kg, po; format: functional; outline: as §1
[7] = tested on: Rattus norvegicus; assay: Iron-clearing efficiency in non-iron-overloaded Sprague-Dawley rat at 300 umol/kg, sc after 24 hrs relative to control; format: functional; outline: as §1
[8] = tested on: Sapajus apella; assay: Iron-clearing efficiency in iron-overloaded Cebus apella at 150 umol/kg, po after 2 days relative to control; format: functional
Outline: (§2)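 Monkeys (Cebus apella, 3.5–4 kg) were iron-loaded to about 500 mg Fe/kg with iv iron dextran and rested at least 60 days. They then got one 150 µmol/kg dose, po or sc. Feces and urine were collected every 24 h from 4 days before to 5 days after dosing, and iron was measured by flame atomic absorption. Efficiency was the 2-day post-drug iron minus the 4-day pre-drug baseline, divided by theoretical output (2:1 ligand:iron); mean ± SEM.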

[9] = tested on: Sapajus apella; assay: Iron-clearing efficiency in iron-overloaded Cebus apella at 150 umol/kg, sc after 2 days relative to control; format: functional; outline: as §2
[10] = tested on: Rattus norvegicus; assay: Toxicity in non-iron-overloaded Sprague-Dawley rat assessed as survival at 384 umol/kg/day, po after 10 days by non-renal perfusion protocol; format: organism-based; conditions: in vivo, 240 h
Outline: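 Non-iron-loaded male Sprague–Dawley rats (250–300 g) were fasted overnight and gavaged po once daily for 10 days at 384 µmol/kg/day. They were fed about 3 h postdose with 5 h food access, then fasted again. Survival was followed over the exposure. Euthanasia was 24 h after the last dose, with extensive tissue histopathology.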

[11] = tested on: Rattus norvegicus; assay: Nephrotoxicity in Sprague-Dawley rat assessed as heavy vacuolized renal tubules at […] for 7 days by renal perfusion studies; format: toxicity, organism-based; conditions: in vivo, 168 h, in the assay text read “237 umol/kg” for “273 umol/kg”
Outline: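 Male Sprague–Dawley rats (200–250 g), fasted overnight, got 237 µmol/kg/dose po twice daily (474 µmol/kg/day) for 7 days and were fed about 3 h post-drug. Untreated age-matched rats were controls. One day post-drug, under pentobarbital, kidneys were perfusion-fixed with glutaraldehyde in Tyrode's buffer and embedded in TAAB. 500 nm sections were stained with toluidine blue and examined by light microscopy at 400×.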

[12] = tested on: Liver; assay: Biodistribution in Sprague-Dawley rat liver assessed per gram tissue wet weight at 300 umol/kg, sc after 1 hr; format: ADME, organism-based; conditions: in vivo
[13] = tested on: Liver; assay: Biodistribution in Sprague-Dawley rat liver assessed per gram tissue wet weight at 300 umol/kg, po after 1 hr; format: ADME, organism-based; conditions: in vivo
Outline: (§3)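 Male Sprague–Dawley rats (250–350 g) got one 300 µmol/kg dose, po or sc. Vehicle was water or the monosodium salt (free acid plus 1 equiv NaOH). Three rats per time point were euthanized by CO2 at 1, 2 or 4 h. Plasma came from citrated cardiac blood; liver, kidney, heart and pancreas were removed. Drug levels were measured by HPLC with UV detection at 310 nm against linear calibration curves (detection limit 0.25 µM).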

[14] = tested on: Liver; assay: Biodistribution in Sprague-Dawley rat liver assessed per gram tissue wet weight at 300 umol/kg, sc after 2 hrs; format: ADME, organism-based; conditions: in vivo
[15] = tested on: Liver; assay: Biodistribution in Sprague-Dawley rat liver assessed per gram tissue wet weight at 300 umol/kg, po after 2 hrs; format: ADME, organism-based; conditions: in vivo; outline: as §3
[16] = tested on: Liver; assay: Biodistribution in Sprague-Dawley rat liver assessed per gram tissue wet weight at 300 umol/kg, sc after 4 hrs; format: ADME, organism-based; conditions: in vivo
[17] = tested on: Liver; assay: Biodistribution in Sprague-Dawley rat liver assessed per gram tissue wet weight at 300 umol/kg, po after 4 hrs; format: ADME, organism-based; conditions: in vivo; outline: as §3
[18] = tested on: Kidney; assay: Biodistribution in Sprague-Dawley rat kidney assessed per gram tissue wet weight at 300 umol/kg, sc after 1 hr; format: ADME, organism-based; conditions: in vivo
[19] = tested on: Kidney; assay: Biodistribution in Sprague-Dawley rat kidney assessed per gram tissue wet weight at 300 umol/kg, po after 1 hr; format: ADME, organism-based; conditions: in vivo; outline: as §3
[20] = tested on: Kidney; assay: Biodistribution in Sprague-Dawley rat kidney assessed per gram tissue wet weight at 300 umol/kg, sc after 2 hrs; format: ADME, organism-based; conditions: in vivo
[21] = tested on: Kidney; assay: Biodistribution in Sprague-Dawley rat kidney assessed per gram tissue wet weight at 300 umol/kg, po after 2 hrs; format: ADME, organism-based; conditions: in vivo; outline: as §3
[22] = tested on: Kidney; assay: Biodistribution in Sprague-Dawley rat kidney assessed per gram tissue wet weight at 300 umol/kg, sc after 4 hrs; format: ADME, organism-based; conditions: in vivo
[23] = tested on: Kidney; assay: Biodistribution in Sprague-Dawley rat kidney assessed per gram tissue wet weight at 300 umol/kg, po after 4 hrs; format: ADME, organism-based; conditions: in vivo; outline: as §3
[24] = tested on: Heart; assay: Biodistribution in Sprague-Dawley rat heart assessed per gram tissue wet weight at 300 umol/kg, sc after 1 hr; format: ADME, organism-based; conditions: in vivo
[25] = tested on: Heart; assay: Biodistribution in Sprague-Dawley rat heart assessed per gram tissue wet weight at 300 umol/kg, po after 1 hr; format: ADME, organism-based; conditions: in vivo; outline: as §3
[26] = tested on: Heart; assay: Biodistribution in Sprague-Dawley rat heart assessed per gram tissue wet weight at 300 umol/kg, sc after 2 hrs; format: ADME, organism-based; conditions: in vivo
[27] = tested on: Heart; assay: Biodistribution in Sprague-Dawley rat heart assessed per gram tissue wet weight at 300 umol/kg, po after 2 hrs; format: ADME, organism-based; conditions: in vivo; outline: as §3
[28] = tested on: Heart; assay: Biodistribution in Sprague-Dawley rat heart assessed per gram tissue wet weight at 300 umol/kg, sc after 4 hrs; format: ADME, organism-based; conditions: in vivo
[29] = tested on: Pancreas; assay: Biodistribution in Sprague-Dawley rat pancreas assessed per gram tissue wet weight at 300 umol/kg, sc after 1 hr; format: ADME, organism-based; conditions: in vivo
[30] = tested on: Pancreas; assay: Biodistribution in Sprague-Dawley rat pancreas assessed per gram tissue wet weight at 300 umol/kg, po after 1 hr; format: ADME, organism-based; conditions: in vivo; outline: as §3
[31] = tested on: Pancreas; assay: Biodistribution in Sprague-Dawley rat pancreas assessed per gram tissue wet weight at 300 umol/kg, sc after 2 hrs; format: ADME, organism-based; conditions: in vivo
[32] = tested on: Pancreas; assay: Biodistribution in Sprague-Dawley rat pancreas assessed per gram tissue wet weight at 300 umol/kg, po after 2 hrs; format: ADME, organism-based; conditions: in vivo; outline: as §3
[33] = tested on: Pancreas; assay: Biodistribution in Sprague-Dawley rat pancreas assessed per gram tissue wet weight at 300 umol/kg, sc after 4 hrs; format: ADME, organism-based; conditions: in vivo
[34] = tested on: Plasma; assay: Biodistribution in Sprague-Dawley rat plasma at 300 umol/kg, sc after 1 hr; format: ADME, organism-based; conditions: in vivo
[35] = tested on: Plasma; assay: Biodistribution in Sprague-Dawley rat plasma at 300 umol/kg, po after 1 hr; format: ADME, organism-based; conditions: in vivo; outline: as §3
[36] = tested on: Plasma; assay: Biodistribution in Sprague-Dawley rat plasma at 300 umol/kg, sc after 2 hrs; format: ADME, organism-based; conditions: in vivo
[37] = tested on: Plasma; assay: Biodistribution in Sprague-Dawley rat plasma at 300 umol/kg, po after 2 hrs; format: ADME, organism-based; conditions: in vivo; outline: as §3
[38] = tested on: Plasma; assay: Biodistribution in Sprague-Dawley rat plasma at 300 umol/kg, sc after 4 hrs; format: ADME, organism-based; conditions: in vivo
[39] = tested on: Plasma; assay: Biodistribution in Sprague-Dawley rat plasma at 300 umol/kg, po after 4 hrs; format: ADME, organism-based; conditions: in vivo; outline: as §3
[40] = tested on: Rattus norvegicus; assay: Toxicity in non-iron-overloaded Sprague-Dawley rat assessed as survival at 63.3 umol/kg/day, po after 30 days by non-renal perfusion protocol; conditions: in vivo, 720 h
[41] = tested on: Rattus norvegicus; assay: Toxicity in iron-overloaded Sprague-Dawley rat assessed as survival at 119 umol/kg/day, po after 30 days by non-renal perfusion protocol; format: organism-based; conditions: in vivo, 720 h
[42] = tested on: Heart; assay: Biodistribution in Sprague-Dawley rat heart assessed per gram tissue wet weight at 300 umol/kg, po after 4 hrs; format: ADME, organism-based; conditions: in vivo; outline: as §3

SMILES	Activity [1] [%]	Activity [2] [%]	Activity [4] [%]	Activity [5] [%]	Activity [7] [%]	Activity [8] [%]	Activity [9] [%]	Activity [11]	Drug uptake [12] [nmol/g]	Drug uptake [13] [nmol/g]	Drug uptake [14] [nmol/g]	Drug uptake [15] [nmol/g]	Drug uptake [16] [nmol/g]	Drug uptake [17] [nmol/g]	Drug uptake [18] [nmol/g]	Drug uptake [19] [nmol/g]	Drug uptake [20] [nmol/g]	Drug uptake [21] [nmol/g]	Drug uptake [22] [nmol/g]	Drug uptake [23] [nmol/g]	also measured
COCCOCCOCCOc1ccc(C2=N[C@@](C)(C(=O)O)CS2)c(O)c1	5.5	11.2	>95	>95	8.7	25.4	30.4	Non-toxic	339	159	132	144	67	35	252	114	41	69	34	10	Activity [3]: 21.7%; Activity [6]: >95%; Activity [10]: Non-toxic; Drug uptake [24]: 35 nmol/g; Drug uptake [25]: 17 nmol/g; Drug uptake [26]: 9 nmol/g; Drug uptake [27]: 9 nmol/g; Drug uptake [28]: 5 nmol/g; Drug uptake [29]: 30 nmol/g; Drug uptake [30]: 25 nmol/g; Drug uptake [31]: 30 nmol/g; Drug uptake [32]: 9 nmol/g; Drug uptake [33]: 13 nmol/g; Drug uptake [34]: 140 nmol/g; Drug uptake [35]: 64 nmol/g; Drug uptake [36]: 16 nmol/g; Drug uptake [37]: 32 nmol/g; Drug uptake [38]: 5 nmol/g; Drug uptake [39]: 2 nmol/g; Activity [40]: Non-toxic
C[C@]1(C(=O)O)CSC(c2ccc(O)cc2O)=N1 [DEFERITRIN]	1.1	1.5	>98	>98	1.1	16.8	15.9	Toxic	80	131	48	73	25	44	179	208	97	100	27	61	Activity [41]: Non-toxic; Drug uptake [24]: 13 nmol/g; Drug uptake [25]: 8 nmol/g; Drug uptake [26]: 5 nmol/g; Drug uptake [27]: 5 nmol/g; Drug uptake [42]: 3 nmol/g; Drug uptake [29]: 28 nmol/g; Drug uptake [30]: 13 nmol/g; Drug uptake [31]: 6 nmol/g; Drug uptake [32]: 9 nmol/g; Drug uptake [33]: 6 nmol/g; Drug uptake [34]: 34 nmol/g; Drug uptake [35]: 31 nmol/g; Drug uptake [36]: 13 nmol/g; Drug uptake [37]: 8 nmol/g; Drug uptake [38]: 2 nmol/g; Drug uptake [39]: 5 nmol/g
